Screens from PubChem BioAssay.
An excerpt weighted towards active compounds, which were near 1.2% of everything screened.
core dimer inh: inhibitors of HCV core protein dimerization, primary screen, biochemical, TR-FRET, high-throughput; TR-FRET GST/Flag-core106 dimerization, 1536-well; AID 1899, 2009; inhibition, % at 5 µM; 300,000 tested, 0.33% active;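 active = inhibition above the mean of all tested compounds plus 3 SD, set per screening campaign, cut at about 45% in these data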
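Assay system: tagged HCV core106 pair (GST and Flag); medium: KF-containing HEPES buffer, pH 7.45, DTT, CHAPS, BSA; also added: Eu donor and XL665 acceptor anti-tag antibodies; dosing: 5 µM single dose; timing: compound-protein-antibody incubation 4 h at 22.5 °C; signal: TR-FRET 671 and 617 nm emission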
ZTA counter: ZTA (EBV) inhibition in EBNA-1 counter-screen. P03206. ZTA-DNA binding, fluorescence polarization. inhibition, % at 11 µM. 320,000 tested, 0.15% active. AID 2234; in the data active = inhibition above about 33%
Target sequence (P03206 whole entry, looked up): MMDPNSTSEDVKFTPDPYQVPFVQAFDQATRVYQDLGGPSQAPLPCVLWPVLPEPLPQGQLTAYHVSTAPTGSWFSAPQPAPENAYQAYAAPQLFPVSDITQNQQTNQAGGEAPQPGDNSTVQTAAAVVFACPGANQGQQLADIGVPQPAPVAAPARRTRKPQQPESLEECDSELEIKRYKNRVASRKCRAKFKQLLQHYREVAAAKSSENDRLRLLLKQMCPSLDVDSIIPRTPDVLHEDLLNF
EBNA-1 inhibitor: EBNA-1 DNA-binding inhibitors, primary screen, biochemical, fluorescence polarization; inhibition, % at 14.8 µM; 300,000 tested, 0.34% active; AID 1950, 2009; in the data active = inhibition above about 28%
NS3 helicase inh: inhibitors of HCV NS3 helicase, primary screen, biochemical, Cy5 molecular beacon fluorescence. Hepatitis C virus NS3 helicase. NS3 helicase DNA unwinding. inhibition, % at 10.9 µM. 290,000 tested, 0.56% active. AID 1800, 2009;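 active = inhibition above the mean of all tested compounds plus 3 SD, set per campaign, cut at about 35% in these data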
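Assay system – hepatitis C virus NS3 helicase domain fragment enzyme · Buffer or medium – MOPS pH 6.5, MgCl2, DTT, Tween20, BSA · Reagent – Cy5/quencher beacon DNA duplex and ATP to start · Compound – single 10.9 µM dose · Timing – 1 h at 25 °C · Technique – Cy5 beacon fluorescence read at start and 1 h · Measure – % inhibition of unwinding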
NS3 hel confirm: HCV NS3 helicase inhibitors, retest, confirmation, biochemical, Cy5 molecular beacon fluorescence, triplicate. 1,600 tested, 31% active. NS3 helicase DNA unwinding. AID 1943, 2009. shares compounds with NS3 helicase inh. inhibition, % at 10.9 µM;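 active = inhibition above the mean of all tested compounds plus 3 SD, cutoff set per campaign, cut at about 36% in these data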
FID counter trip: compounds displacing fluorescent DNA intercalator, artefact control for HCV NS3 helicase inhibitor project, biochemical, FID fluorescence, triplicate; inhibition, % at 7.9 µM; 1,600 tested, 4% active; shares compounds with NS3 helicase inh; DNA fluorescent intercalator displacement; in the data active = inhibition above about 37%;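 also: higher means more displacement of ethidium bromide from the DNA hairpin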
FID counter DR: compounds displacing fluorescent intercalator from DNA, dose response, counter-screen for HCV NS3 helicase inhibitor project, biochemical, fluorescence. IC50, µM. fluorescent intercalator displacement from DNA. 120 tested, under 10 active. shares compounds with NS3 helicase inh; call rule not given here
A number is an active result; – = inactive; · = no result given; + = active, no number.

SMILES	core dimer inh	ZTA counter	EBNA-1 inhibitor	NS3 helicase inh	NS3 hel confirm	FID counter trip	others
COc1cc(C(=O)NNC(=O)COc2ccc(Cl)cc2)ccc1OCC(=O)N1CCOCC1	·	–	·	·	·	·
O=C(O)c1ccc(-n2nc(C(F)(F)F)c3c2-c2ccoc2CC3)cc1	–	–	–	37	51	–
Cc1cc(C)n(-c2nc3ccccc3s2)n1	–	–	–	–	·	·
CNc1ccccc1C(C)(C)c1cc(-c2ccco2)n[nH]1	–	–	–	40.7	–	–
CCc1cc(=O)oc2c(CN3CCCC3)c(O)c(Cl)cc12	–	–	–	–	·	·
COc1ccc(CCNC(=O)c2c[nH]c3ccc(F)cc3c2=O)cc1OC	–	–	–	–	·	·
COCCn1c(=NC(=O)c2ccc(S(=O)(=O)N3CCOCC3)cc2)sc2cc(S(N)(=O)=O)ccc21	–	–	–	–	·	·
Oc1cccc(/C=C/c2ccc3cccc(O)c3n2)c1	–	–	–	–	·	·
NC(=O)c1ccc(NC(=O)COC(=O)/C=C/c2cccs2)cc1	–	–	–	–	·	·
COc1cc(/C=C2\CC/C(=C\c3cc(OC)c(O)c(OC)c3)C2=O)cc(OC)c1O	–	–	–	–	·	·
COc1ccccc1N1C(=N)S/C(=C\c2ccc(-c3ccccc3C(=O)O)o2)C1=O	–	–	–	41	40	–
c1ccc(-c2cn3c(n2)-c2ccccc2C3)cc1	–	–	–	–	·	·
CN1CCNC(=O)C1CC(=O)NCCc1ccccc1F (stereo not drawn)	–	–	–	–	·	·
COc1cccc(OCCOc2ccc(/C=C3\C(=N)N4N=C(S(C)(=O)=O)SC4=NC3=O)cc2OC)c1	·	·	·	47.8	53.3	–
Cc1ccccc1-c1n[nH]c(=S)n1/N=C/C=C/c1ccco1	–	–	–	37.7	–	–
COc1ccccc1/C=C/C1=NC(=C\C=C/c2ccccc2)/C(=O)O1	–	–	–	46	61	–	FID counter DR=–
C=CCSc1n[nH]c(-c2ccc(OC)cc2)n1	–	–	–	38.6	–	–
Cc1ccc(/C=C/c2ccc3cccc(O)c3n2)s1	–	–	–	49	–	–
O=[N+]([O-])c1cc([N+](=O)[O-])c2cc3ccccc3nc2c1	–	–	–	36	–	–
COc1ccc(OC)c2sc(NC(=O)c3ccc(S(=O)(=O)N(C)C)cc3)nc12	–	–	–	40.8	–	–
Cc1cc(NC(=O)CC(C)C)c(=O)n(Cc2cccc(F)c2)c1	–	–	–	39	–	–
O=C(N/N=C/c1cc([N+](=O)[O-])ccc1O)C(O)(c1ccccc1)c1ccccc1	–	–	–	46	–	–
O=C(CCCN1C(=O)/C(=C/c2ccco2)SC1=S)Nc1cccc(C(=O)O)c1	–	–	–	56.3	87.9	–
CCCCn1c(N)c(N(CCOC)C(=O)COC(=O)CCOc2ccc(C)cc2)c(=O)[nH]c1=O	·	–	·	·	·	·
Cc1c2c(=O)n(-c3nc4ccccc4s3)nc-2cc(O)n1Cc1ccccc1	·	·	·	48.3	46.5	–
SMILES	core dimer inh	ZTA counter	EBNA-1 inhibitor	NS3 helicase inh	NS3 hel confirm	FID counter trip	others
CCN(CC)c1ccc2c(-c3ccc(S(=O)(=O)O)cc3S(=O)(=O)[O-])c3ccc(=[N+](CC)CC)cc-3oc2c1	68	+	200	51	84	·
COc1ccccc1CNC(=O)CSc1ccc(-c2cccs2)nn1	–	–	–	–	·	·
O=C(/C=C/c1cccc2ccccc12)c1ccncc1	–	–	–	–	·	·
CCN(CC)c1ccc(S(=O)(=O)Nc2cc(Cl)ccc2Cl)cc1NC(=S)NC(=O)C1CCCC1	–	–	–	58	–	–
Cc1ccc(OCC(=O)N/N=C\c2ccc(C)o2)c(C)c1	–	–	–	–	·	·
COc1ccc(NC(=O)c2c(NC(=O)CCC(=O)O)sc(-c3ccccc3)c2C)cc1	–	–	–	37	53	–
